Assay results published in ChEMBL document CHEMBL4229446, “Development of Novel Monoamine Oxidase-B (MAO-B) Inhibitors with Reduced Blood-Brain Barrier Permeability for the Potential Management of Noncentral Nervous System (CNS) Diseases” (J Med Chem, 2018).

Legend:
[1] = target: T1, Amine oxidase [flavin-containing] B (Homo sapiens, UniProt P27338); test: Inhibition of human recombinant MAO-B expressed in baculovirus infected BTI-TN-5B1-4 insect cells using benzylamine as substrate preincubated for 1 hr followed by substrate addition and measured after 30 mins by resazurin dye-based fluorescence assay; type: cell-based
T1 sequence (P27338 whole entry): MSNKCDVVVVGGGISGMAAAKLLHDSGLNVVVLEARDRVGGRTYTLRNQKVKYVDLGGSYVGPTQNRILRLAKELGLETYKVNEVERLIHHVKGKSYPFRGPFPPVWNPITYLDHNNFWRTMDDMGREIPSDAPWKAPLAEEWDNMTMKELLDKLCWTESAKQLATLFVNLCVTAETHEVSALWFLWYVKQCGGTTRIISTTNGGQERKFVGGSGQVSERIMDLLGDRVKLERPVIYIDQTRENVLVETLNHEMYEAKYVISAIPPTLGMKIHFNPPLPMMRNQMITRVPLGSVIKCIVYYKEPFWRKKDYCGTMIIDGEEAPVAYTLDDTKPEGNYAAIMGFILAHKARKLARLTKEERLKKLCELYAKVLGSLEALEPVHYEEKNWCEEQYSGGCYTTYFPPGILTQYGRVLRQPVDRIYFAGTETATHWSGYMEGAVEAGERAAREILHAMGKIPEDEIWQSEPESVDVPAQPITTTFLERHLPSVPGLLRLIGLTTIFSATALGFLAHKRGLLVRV

[2] = Metabolic stability in mouse liver microsomes assessed as parent compound remaining at 1 uM after 60 mins by UPLC-MS/MS analysis; type: ADME, microsome; conditions: liver microsomes, read-out: Stability
Procedure, shortened: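 Compound at 1 μM with 0.5 mg/mL mouse or human liver microsomes in 100 mM potassium phosphate pH 7.4, 3.3 mM MgCl2, 1 mM NADPH, at 37 °C. Started with NADPH; minus-NADPH control run. Stopped at 0, 5, 15, 30, 45 and 60 min with acetonitrile/formic acid plus internal standard. Parent remaining by UPLC-MS/MS, in triplicate.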

[3] = Cmax in C57BL/6 mouse plasma at 23.4 mg/kg, iv administered as single dose measured 24 hrs by UPLC-MS/MS analysis; type: ADME, organism-based; design: dose 23.4 mg/kg, route intravenous
Procedure, shortened: (§1)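 21 animals dosed at 0 min, 3 killed per time point (0, 5, 15, 30 min, 1, 4, 24 h). Plasma extracted by protein precipitation/phospholipid removal. Brain homogenized in 50 mM ammonium formate, then extracted in acidified organic solvent. Both quantified by UPLC-MS/MS (MRM), brain ng/g taken as ng/mL. Noncompartmental analysis. Kp = AUClast brain/plasma.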

[4] = AUClast in C57BL/6 mouse plasma at 23.4 mg/kg, iv administered as single dose measured 24 hrs by UPLC-MS/MS analysis; type: ADME, organism-based; design: dose 23.4 mg/kg, time 0 - last, route intravenous; procedure, shortened: as §1
[5] = Apparent half-life of the terminal disposition phase in C57BL/6 mouse plasma at 23.4 mg/kg, iv administered as single dose measured 24 hrs by UPLC-MS/MS analysis; type: ADME, organism-based; conditions: read-out: t1/2 lambda z (converted); procedure, shortened: as §1
[6] = Apparent half-life of the terminal disposition phase in C57BL/6 mouse brain at 23.4 mg/kg, iv administered as single dose measured 24 hrs by UPLC-MS/MS analysis; type: ADME, organism-based; conditions: read-out: t1/2 lambda z (converted); procedure, shortened: as §1
[7] = Tmax in C57BL/6 mouse plasma at 23.4 mg/kg, sc administered as single dose measured 24 hrs by UPLC-MS/MS analysis; type: ADME, organism-based
Procedure, shortened: (§2)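 15 animals dosed, 3 killed at each of 1, 2, 4, 6 and 24 h. Plasma and brain homogenate (ammonium formate, acidified organic extraction) assayed by UPLC-MS/MS, brain ng/g taken as ng/mL. Noncompartmental parameters exclude values above/below quantification limit or undetected. Kp = AUClast brain/plasma.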

[8] = Cmax in C57BL/6 mouse plasma at 23.4 mg/kg, sc administered as single dose measured 24 hrs by UPLC-MS/MS analysis; type: ADME, organism-based; design: dose 23.4 mg/kg, route subcutaneous; procedure, shortened: as §2
[9] = Cmax in C57BL/6 mouse brain at 23.4 mg/kg, sc administered as single dose measured 24 hrs by UPLC-MS/MS analysis; type: ADME, organism-based; design: dose 23.4 mg/kg, route subcutaneous; procedure, shortened: as §2
[10] = Apparent half-life of the terminal disposition phase in C57BL/6 mouse plasma at 23.4 mg/kg, po administered as single dose measured 24 hrs by UPLC-MS/MS analysis; type: ADME, organism-based; conditions: read-out: t1/2 lambda z (converted); procedure, shortened: as §2
[11] = Cmax in C57BL/6 mouse brain at 23.4 mg/kg, po administered as single dose measured 24 hrs by UPLC-MS/MS analysis; type: ADME, organism-based; design: dose 23.4 mg/kg, route oral; procedure, shortened: as §2
[12] = AUClast in C57BL/6 mouse brain at 23.4 mg/kg, po administered as single dose measured 24 hrs by UPLC-MS/MS analysis; type: ADME, organism-based; design: dose 23.4 mg/kg, route oral, time 0 - last; procedure, shortened: as §2
[13] = AUClast in C57BL/6 mouse plasma at 24.5 mg/kg, iv administered as single dose measured 24 hrs by UPLC-MS/MS analysis; type: ADME, organism-based; design: dose 24.5 mg/kg, time 0 - last, route intravenous
Procedure, shortened: (§3)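 21 animals dosed at 0 min, 3 sacrificed at each of 0, 5, 15, 30 min, 1, 4 and 24 h. Plasma was extracted by protein precipitation with phospholipid removal. Brain was weighed, bead-homogenised in 50 mM ammonium formate and extracted in acidified organic solvent. Quantified by UPLC-MS/MS (MRM). Brain ng/g taken as ng/mL. Parameters came from noncompartmental analysis. Kp = AUClast brain/plasma.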

[14] = Apparent half-life of the terminal disposition phase in C57BL/6 mouse plasma at 24.5 mg/kg, iv administered as single dose measured 24 hrs by UPLC-MS/MS analysis; type: ADME, organism-based; conditions: read-out: t1/2 lambda z (converted); procedure, shortened: as §3
[15] = Ratio of AUClast in brain to plasma in C57BL/6 mouse at 24.5 mg/kg, iv administered as single dose measured 24 hrs by UPLC-MS/MS analysis; type: ADME, organism-based; procedure, shortened: as §3
[16] = AUClast in C57BL/6 mouse plasma at 24.5 mg/kg, sc administered as single dose measured 24 hrs by UPLC-MS/MS analysis; type: ADME, organism-based; design: dose 24.5 mg/kg, time 0 - last, route subcutaneous
Procedure, shortened: (§4)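 15 animals dosed, 3 sacrificed at each of 1, 2, 4, 6 and 24 h. Plasma and brain homogenate were extracted and quantified by UPLC-MS/MS. Parameters came from noncompartmental analysis. Values above or below the limit of quantification, or undetected, were omitted. Kp = AUClast brain/plasma.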

[17] = Cmax in C57BL/6 mouse brain at 24.5 mg/kg, sc administered as single dose measured 24 hrs by UPLC-MS/MS analysis; type: ADME, organism-based; design: dose 24.5 mg/kg, route subcutaneous; procedure, shortened: as §4
[18] = Ratio of AUClast in brain to plasma in C57BL/6 mouse at 24.5 mg/kg, sc administered as single dose measured 24 hrs by UPLC-MS/MS analysis; type: ADME, organism-based; procedure, shortened: as §4
[19] = Tmax in C57BL/6 mouse plasma at 24.5 mg/kg, po administered as single dose measured 24 hrs by UPLC-MS/MS analysis; type: ADME, organism-based
Procedure, shortened: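 Plasma extracted by protein precipitation/phospholipid removal and measured by UPLC-MS/MS (MRM). Parameters by noncompartmental analysis, omitting values outside quantification limits or undetected.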

[20] = AUClast in C57BL/6 mouse plasma at 24.5 mg/kg, po administered as single dose measured 24 hrs by UPLC-MS/MS analysis; type: ADME, organism-based; design: dose 24.5 mg/kg, route oral, time 0 - last; procedure, shortened: as §4
[21] = AUClast in C57BL/6 mouse brain at 24.5 mg/kg, po administered as single dose measured 24 hrs by UPLC-MS/MS analysis; type: ADME, organism-based; design: dose 24.5 mg/kg, route oral, time 0 - last; procedure, shortened: as §4

CN(CC(=O)O)[C@H](CC#N)Cc1ccc(OCc2ccc(Cl)c(Cl)c2)cc1
IC50 [1]: 206 nM
remaining at 1 h, 1 µM [2]: 39%
Cmax [3]: 52.1 µg/mL
AUC(0-t) at 24 h [4]: 39100 ng·h/mL
half-life [5]: 44.4 min
half-life [6]: 39 min
Tmax [7]: 1 h
Cmax [8]: 13300 ng/mL
Cmax [9]: 91.3 ng/mL
half-life [10]: 176 min
Cmax [11]: 91.9 ng/mL
AUC(0-t) at 24 h [12]: 116 ng·h/mL

C[C@H](Cc1ccc(OCc2ccc(Br)c(Cl)c2)cc1)N(C)CC(=O)O
AUC(0-t) at 24 h [13]: 94800 ng·h/mL
half-life [14]: 236 min
Kp at 24 h [15]: 0.11
AUC(0-t) at 24 h [16]: 66900 ng·h/mL
Cmax [17]: 806 ng/mL
Kp at 24 h [18]: 0.19
Tmax [19]: 1 h
AUC(0-t) at 24 h [20]: 104 µg·h/mL
AUC(0-t) at 24 h [21]: 12600 ng·h/mL
